Data: ChEMBL document CHEMBL1151428, “Capability of 11 antipneumococcal antibiotics to select for resistance by multistep and single-step methodologies” (2007)
Values after ≈ are worked out from the molar mass of the structure shown.

Key:
Type in all cases: functional
[1] = test system: Streptococcus pneumoniae; test: Antimicrobial activity against drug-resistant Streptococcus pneumoniae isolate 24 after 50 passages by multi-step resistance selection technique
Outline: (§1)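 Daily serial passage in subinhibitory drug levels in 1 ml cation-adjusted Mueller-Hinton broth with 5% lysed horse blood; fresh broth for tigecycline. Each day, 10 μl were taken from the tube one to two dilutions below the MIC whose turbidity matched the growth control, and used to set the next MIC. MIC by macrodilution.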

[2] = test system: Streptococcus pneumoniae; test: Antimicrobial activity against drug-resistant Streptococcus pneumoniae isolate 1635 after 49 passages with clarithromycin measured after 10 antibiotic-free subculture by multi-step resistance selection technique
[3] = test system: Streptococcus pneumoniae; test: Antimicrobial activity against drug-resistant Streptococcus pneumoniae isolate 1635 after 50 passages by multi-step resistance selection technique; outline: as §1
[4] = test system: Streptococcus pneumoniae; test: Antimicrobial activity against drug-resistant Streptococcus pneumoniae isolate 1635 by NCCLS M7-A7 method
[5] = test system: Streptococcus pneumoniae; test: Antimicrobial activity against drug-resistant Streptococcus pneumoniae isolate 3243 after 20 passages with moxifloxacin measured after 10 antibiotic-free subculture by multi-step resistance selection technique
Outline: (§2)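 Mutants selected by daily broth passage in subinhibitory drug in cation-adjusted Mueller-Hinton broth with 5% lysed horse blood. Stability was tested by 10 daily passages on blood agar without antibiotic, then macrodilution MIC.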

[6] = test system: Streptococcus pneumoniae; test: Antimicrobial activity against drug-resistant Streptococcus pneumoniae isolate 3243 after 33 passages with azithromycin measured after 10 antibiotic-free subculture by multi-step resistance selection technique; outline: as §2
[7] = test system: Streptococcus pneumoniae; test: Antimicrobial activity against drug-resistant Streptococcus pneumoniae isolate 3243 after 29 passages with Telithromycin measured after 10 antibiotic-free subculture by multi-step resistance selection technique; outline: as §2
[8] = test system: Streptococcus pneumoniae; test: Antimicrobial activity against drug-resistant Streptococcus pneumoniae isolate 3243 by NCCLS M7-A7 method
[9] = test system: Streptococcus pneumoniae; test: Antimicrobial activity against drug-resistant Streptococcus pneumoniae isolate 3676 after 50 passages with moxifloxacin measured after 10 antibiotic-free subculture by multi-step resistance selection technique
[10] = test system: Streptococcus pneumoniae; test: Antimicrobial activity against drug-resistant Streptococcus pneumoniae isolate 3274 after 50 passages by multi-step resistance selection technique; outline: as §1
[11] = test system: Streptococcus pneumoniae; test: Antimicrobial activity against drug-resistant Streptococcus pneumoniae isolate 3274 by NCCLS M7-A7 method
[12] = test system: Streptococcus pneumoniae; test: Antimicrobial activity against drug-resistant Streptococcus pneumoniae isolate 2527 after 14 passages with gemifloxacin measured after 10 antibiotic-free subculture by multi-step resistance selection technique; outline: as §2
[13] = test system: Streptococcus pneumoniae; test: Antimicrobial activity against drug-resistant Streptococcus pneumoniae isolate 2527 after 20 passages with azithromycin measured after 10 antibiotic-free subculture by multi-step resistance selection technique; outline: as §2
[14] = test system: Streptococcus pneumoniae; test: Antimicrobial activity against drug-resistant Streptococcus pneumoniae isolate 2527 by NCCLS M7-A7 method
[15] = test system: Streptococcus pneumoniae; test: Antimicrobial activity against drug-resistant Streptococcus pneumoniae isolate 2527 after 50 passages by multi-step resistance selection technique
Outline: (§3)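 Daily serial passage in subinhibitory drug levels in 1 ml cation-adjusted Mueller-Hinton broth with 5% lysed horse blood; fresh broth for tigecycline. Each day, 10 μl were taken from the tube one to two dilutions below the MIC whose turbidity matched the growth control, and used to set the next MIC. […] MIC by macrodilution.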

[16] = test system: Streptococcus pneumoniae; test: Antimicrobial activity against drug-resistant Streptococcus pneumoniae isolate 3665 after 50 passages by multi-step resistance selection technique
Outline: (§4)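 Daily serial passage in broth at subinhibitory drug levels: 1 ml cation-adjusted Mueller-Hinton broth with 5% lysed horse blood; fresh broth for tigecycline. Each day 10 μl inoculum taken from the tube one to two dilutions below MIC matching growth-control turbidity, used to set next MIC. Continued until ≥8-fold MIC rise, minimum 14, maximum 50 passages; MIC read by macrodilution.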

[17] = test system: Streptococcus pneumoniae; test: Antimicrobial activity against drug-resistant Streptococcus pneumoniae isolate 3665 by NCCLS M7-A7 method
[18] = test system: Streptococcus pneumoniae; test: Antimicrobial activity against drug-resistant Streptococcus pneumoniae isolate 1077 after 15 passages with Telithromycin measured after 10 antibiotic-free subculture by multi-step resistance selection technique; outline: as §2
[19] = test system: Streptococcus pneumoniae; test: Antimicrobial activity against drug-resistant Streptococcus pneumoniae isolate 1076 after 35 passages with moxifloxacin measured after 10 antibiotic-free subculture by multi-step resistance selection technique; outline: as §2
[20] = test system: Streptococcus pneumoniae; test: Antimicrobial activity against drug-resistant Streptococcus pneumoniae isolate 1076 after 14 passages with Telithromycin measured after 10 antibiotic-free subculture by multi-step resistance selection technique; outline: as §2
[21] = test system: Streptococcus pneumoniae; test: Antimicrobial activity against drug-resistant Streptococcus pneumoniae isolate 1076 by NCCLS M7-A7 method
[22] = test system: Streptococcus pneumoniae; test: Antimicrobial activity against drug-resistant Streptococcus pneumoniae isolate 1076 after 50 passages by multi-step resistance selection technique; outline: as §3
[23] = test system: Streptococcus pneumoniae; test: Antimicrobial activity against drug-resistant Streptococcus pneumoniae isolate 3009 after 19 passages with moxifloxacin measured after 10 antibiotic-free subculture by multi-step resistance selection technique; outline: as §2
[24] = test system: Streptococcus pneumoniae; test: Antimicrobial activity against drug-resistant Streptococcus pneumoniae isolate 3009 after 21 passages with gemifloxacin measured after 10 antibiotic-free subculture by multi-step resistance selection technique; outline: as §2
[25] = test system: Streptococcus pneumoniae; test: Antimicrobial activity against drug-resistant Streptococcus pneumoniae isolate 3009 by NCCLS M7-A7 method
[26] = test system: Streptococcus pneumoniae; test: Antimicrobial activity against drug-resistant Streptococcus pneumoniae isolate 3009 after 50 passages by multi-step resistance selection technique; outline: as §3
[27] = test system: Streptococcus pneumoniae; test: Antimicrobial activity against drug-resistant Streptococcus pneumoniae isolate 37 by NCCLS M7-A7 method
[28] = test system: Streptococcus pneumoniae; test: Antimicrobial activity against drug-resistant Streptococcus pneumoniae isolate 37 after 50 passages by multi-step resistance selection technique
Outline: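 Daily serial passage in broth at subinhibitory drug levels: 1 ml cation-adjusted Mueller-Hinton broth with 5% lysed horse blood; fresh broth for tigecycline. Each day 10 μl inoculum taken from the tube one to two dilutions below MIC matching growth-control turbidity, used to set next MIC.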

[29] = test system: Streptococcus pneumoniae; test: Antimicrobial activity against drug-resistant Streptococcus pneumoniae isolate 37 after 14 passages with Telithromycin measured after 10 antibiotic-free subculture by multi-step resistance selection technique
[30] = test system: Streptococcus pneumoniae; test: Antimicrobial activity against drug-resistant Streptococcus pneumoniae isolate 3413 by NCCLS M7-A7 method
[31] = test system: Streptococcus pneumoniae; test: Antimicrobial activity against drug-resistant Streptococcus pneumoniae isolate 3413 after 50 passages by multi-step resistance selection technique; outline: as §1
[32] = test system: Streptococcus pneumoniae; test: Antimicrobial activity against drug-resistant Streptococcus pneumoniae isolate 3413 after 30 passages with Telithromycin measured after 10 antibiotic-free subculture by multi-step resistance selection technique; outline: as §2
[33] = test system: Streptococcus pneumoniae; test: Antimicrobial activity against drug-resistant Streptococcus pneumoniae isolate 3676 after 44 passages with clarithromycin measured after 10 antibiotic-free subculture by multi-step resistance selection technique
[34] = test system: Streptococcus pneumoniae; test: Antimicrobial activity against drug-resistant Streptococcus pneumoniae isolate 3676 after 50 passages by multi-step resistance selection technique; outline: as §4
[35] = test system: Streptococcus pneumoniae; test: Antimicrobial activity against drug-resistant Streptococcus pneumoniae isolate 3665 after 38 passages with moxifloxacin measured after 10 antibiotic-free subculture by multi-step resistance selection technique
[36] = test system: Streptococcus pneumoniae; test: Antimicrobial activity against drug-resistant Streptococcus pneumoniae isolate 3665 after 26 passages with clarithromycin measured after 10 antibiotic-free subculture by multi-step resistance selection technique
[37] = test system: Streptococcus pneumoniae; test: Antimicrobial activity against drug-resistant Streptococcus pneumoniae isolate 3665 after 14 passages with Telithromycin measured after 10 antibiotic-free subculture by multi-step resistance selection technique
[38] = test system: Streptococcus pneumoniae; test: Antimicrobial activity against drug-resistant Streptococcus pneumoniae isolate 3009 after 25 passages with clarithromycin measured after 10 antibiotic-free subculture by multi-step resistance selection technique

| Compound | MIC [1] | MIC [2] | MIC [3] | MIC [4] | MIC [5] | MIC [6] | MIC [7] | MIC [8] | MIC [9] | MIC [10] | MIC [11] | MIC [12] | MIC [13] | MIC [14] | MIC [15] | MIC [16] | MIC [17] | MIC [18] | MIC [19] | MIC [20] | also measured |
| --- | --- | --- | --- | --- | --- | --- | --- | --- | --- | --- | --- | --- | --- | --- | --- | --- | --- | --- | --- | --- | --- |
| C[C@@H](O)[C@H]1C(=O)N2C(C(=O)O)=C(SCCNC=N)C[C@H]12 [IMIPENEM ANHYDROUS] | 0.5 µg/mL (≈ 1.67 µM) | 0.002 µg/mL (≈ 0.00668 µM) | 0.002 µg/mL (≈ 0.00668 µM) | 0.002 µg/mL (≈ 0.00668 µM) | 0.004 µg/mL (≈ 0.0134 µM) | 0.03 µg/mL (≈ 0.1 µM) | 0.016 µg/mL (≈ 0.0534 µM) | 0.016 µg/mL (≈ 0.0534 µM) | 0.03 µg/mL (≈ 0.1 µM) | 0.03 µg/mL (≈ 0.1 µM) | 0.016 µg/mL (≈ 0.0534 µM) | 0.125 µg/mL (≈ 0.418 µM) | 0.5 µg/mL (≈ 1.67 µM) | 0.25 µg/mL (≈ 0.835 µM) | 0.25 µg/mL (≈ 0.835 µM) | 0.016 µg/mL (≈ 0.0534 µM) | 0.03 µg/mL (≈ 0.1 µM) | 0.008 µg/mL (≈ 0.0267 µM) | 0.008 µg/mL (≈ 0.0267 µM) | 0.004 µg/mL (≈ 0.0134 µM) | MIC [21]: 0.008 µg/mL (≈ 0.0267 µM); MIC [22]: 0.008 µg/mL (≈ 0.0267 µM); MIC [23]: 0.008 µg/mL (≈ 0.0267 µM); MIC [24]: 0.008 µg/mL (≈ 0.0267 µM); MIC [25]: 0.008 µg/mL (≈ 0.0267 µM); MIC [26]: 0.008 µg/mL (≈ 0.0267 µM); MIC [27]: 0.5 µg/mL (≈ 1.67 µM); MIC [28]: 0.5 µg/mL (≈ 1.67 µM); MIC [29]: 0.25 µg/mL (≈ 0.835 µM); MIC [30]: 0.125 µg/mL (≈ 0.418 µM); MIC [31]: 0.06 µg/mL (≈ 0.2 µM); MIC [32]: 0.125 µg/mL (≈ 0.418 µM); MIC [33]: 0.016 µg/mL (≈ 0.0534 µM); MIC [34]: 0.016 µg/mL (≈ 0.0534 µM); MIC [35]: 0.03 µg/mL (≈ 0.1 µM); MIC [36]: 0.03 µg/mL (≈ 0.1 µM); MIC [37]: 0.008 µg/mL (≈ 0.0267 µM) |
| CN(C)c1cc(NC(=O)CNC(C)(C)C)c(O)c2c1C[C@H]1C[C@H]3[C@H](N(C)C)C(O)=C(C(N)=O)C(=O)[C@@]3(O)C(O)=C1C2=O [TIGECYCLINE] | 0.03 µg/mL (≈ 0.0512 µM) | 0.016 µg/mL (≈ 0.0273 µM) | 0.03 µg/mL (≈ 0.0512 µM) | 0.016 µg/mL (≈ 0.0273 µM) | 0.03 µg/mL (≈ 0.0512 µM) | 0.06 µg/mL (≈ 0.102 µM) | 0.03 µg/mL (≈ 0.0512 µM) | 0.03 µg/mL (≈ 0.0512 µM) | 0.03 µg/mL (≈ 0.0512 µM) | 0.03 µg/mL (≈ 0.0512 µM) | 0.03 µg/mL (≈ 0.0512 µM) | 0.03 µg/mL (≈ 0.0512 µM) | 0.03 µg/mL (≈ 0.0512 µM) | 0.016 µg/mL (≈ 0.0273 µM) | 0.016 µg/mL (≈ 0.0273 µM) | 0.016 µg/mL (≈ 0.0273 µM) | 0.016 µg/mL (≈ 0.0273 µM) | 0.03 µg/mL (≈ 0.0512 µM) | 0.06 µg/mL (≈ 0.102 µM) | 0.03 µg/mL (≈ 0.0512 µM) | MIC [21]: 0.03 µg/mL (≈ 0.0512 µM); MIC [22]: 0.03 µg/mL (≈ 0.0512 µM); MIC [23]: 0.06 µg/mL (≈ 0.102 µM); MIC [24]: 0.016 µg/mL (≈ 0.0273 µM); MIC [38]: 0.03 µg/mL (≈ 0.0512 µM); MIC [26]: 0.016 µg/mL (≈ 0.0273 µM); MIC [27]: 0.016 µg/mL (≈ 0.0273 µM); MIC [28]: 0.016 µg/mL (≈ 0.0273 µM); MIC [29]: 0.03 µg/mL (≈ 0.0512 µM); MIC [30]: 0.016 µg/mL (≈ 0.0273 µM); MIC [31]: 0.03 µg/mL (≈ 0.0512 µM); MIC [32]: 0.03 µg/mL (≈ 0.0512 µM); MIC [33]: 0.03 µg/mL (≈ 0.0512 µM); MIC [34]: 0.016 µg/mL (≈ 0.0273 µM); MIC [35]: 0.03 µg/mL (≈ 0.0512 µM); MIC [36]: 0.03 µg/mL (≈ 0.0512 µM); MIC [37]: 0.03 µg/mL (≈ 0.0512 µM) |
